Reference: ChEMBL document CHEMBL4689842, “EUbOPEN Chemogenomics Library wave 1” (2021)

Tested on: Fibroblast
Experiment: Multiplex assay against human fibroblast
Format: toxicity, cell-based
How it was run: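 Imaging took place on a CQ1 microscope at 37°C and 5% CO2 once compound had been added to live cells stained at seeding with Hoechst33342, BioTracker Green Microtubule Cytoskeleton Dye, MitoTracker Red and Annexin V Alexa Fluor 680. CellPathfinder machine-learning gating classed cells as Hoechst high-intensity objects or normal cells, classed normal cells as having healthy, pyknosed or fragmented nuclei, and classed pyknosed cells as mitotic or apoptotic. Tubulin, mitochondrial-mass and membrane-permeability phenotypes are per cents of the healthy-nucleus cells.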

[1] = 12 h, 1 µM, compound concentration 1 uM, replicate 1
[2] = 12 h, 1 µM, compound concentration 1 uM, replicate 2
[3] = 12 h, 10 µM, compound concentration 10 uM, replicate 1
[4] = 12 h, 10 µM, compound concentration 10 uM, replicate 2
[5] = 24 h, 1 µM, compound concentration 1 uM, replicate 1
[6] = 24 h, 1 µM, compound concentration 1 uM, replicate 2
[7] = 24 h, 10 µM, compound concentration 10 uM, replicate 1
[8] = 24 h, 10 µM, compound concentration 10 uM, replicate 2

Q: What does the source list for `Cn1nc(C(F)(F)F)cc1-c1cnc(N2CCc3cc(S(=O)(=O)Nc4c(F)cc(Cl)cc4F)cc(N4CCCC4=O)c32)nc1` [TP-020]?
A: Population Apoptotic (%) [1]: 69%; Population Fragmented Nuclei (%) [1]: 20%; Population Healthy Nuclei (%) [1]: 59%; Population Hoechst High Intensity Objects (%) [1]: 13%; Population Membrane Permeable-Phenotype (%) [1]: 35%; Population Mitochondria Different-Phenotype (%) [1]: 4%; Population Mitotic Cells (%) [1]: 30%; Population Normal (%) [1]: 86%; Population Pyknosed Nuclei (%) [1]: 20%; Population Tubulin-Different-Phenotype (%) [1]: 58%; Total Cell Count [1]: 241; Population Apoptotic (%) [2]: 42%; Population Fragmented Nuclei (%) [2]: 56%; Population Healthy Nuclei (%) [2]: 26%; Population Hoechst High Intensity Objects (%) [2]: 34%; Population Membrane Permeable-Phenotype (%) [2]: 45%; Population Mitochondria Different-Phenotype (%) [2]: 18%; Population Mitotic Cells (%) [2]: 57%; Population Normal (%) [2]: 65%; Population Pyknosed Nuclei (%) [2]: 17%; Population Tubulin-Different-Phenotype (%) [2]: 72%; Total Cell Count [2]: 63; Population Apoptotic (%) [3]: 65%; Population Fragmented Nuclei (%) [3]: 30%; Population Healthy Nuclei (%) [3]: 57%; Population Hoechst High Intensity Objects (%) [3]: 7%; Population Membrane Permeable-Phenotype (%) [3]: 13%; Population Mitochondria Different-Phenotype (%) [3]: 1%; Population Mitotic Cells (%) [3]: 35%; Population Normal (%) [3]: 92%; Population Pyknosed Nuclei (%) [3]: 11%; Population Tubulin-Different-Phenotype (%) [3]: 3%; Total Cell Count [3]: 192; Population Apoptotic (%) [4]: 33%; Population Fragmented Nuclei (%) [4]: 62%; Population Healthy Nuclei (%) [4]: 28%; Population Hoechst High Intensity Objects (%) [4]: 41%; Population Membrane Permeable-Phenotype (%) [4]: 10%; Population Mitochondria Different-Phenotype (%) [4]: 0%; Population Mitotic Cells (%) [4]: 66%; Population Normal (%) [4]: 58%; Population Pyknosed Nuclei (%) [4]: 8%; Population Tubulin-Different-Phenotype (%) [4]: 10%; Total Cell Count [4]: 60; Population Apoptotic (%) [5]: 51%; Population Fragmented Nuclei (%) [5]: 19%; Population Healthy Nuclei (%) [5]: 57%; Population Hoechst High Intensity Objects (%) [5]: 9%; Population Membrane Permeable-Phenotype (%) [5]: 25%; Population Mitochondria Different-Phenotype (%) [5]: 4%; Population Mitotic Cells (%) [5]: 48%; Population Normal (%) [5]: 90%; Population Pyknosed Nuclei (%) [5]: 23%; Population Tubulin-Different-Phenotype (%) [5]: 55%; Total Cell Count [5]: 246; Population Apoptotic (%) [6]: 57%; Population Fragmented Nuclei (%) [6]: 57%; Population Healthy Nuclei (%) [6]: 26%; Population Hoechst High Intensity Objects (%) [6]: 36%; Population Membrane Permeable-Phenotype (%) [6]: 18%; Population Mitochondria Different-Phenotype (%) [6]: 27%; Population Mitotic Cells (%) [6]: 42%; Population Normal (%) [6]: 63%; Population Pyknosed Nuclei (%) [6]: 16%; Population Tubulin-Different-Phenotype (%) [6]: 27%; Total Cell Count [6]: 66; Population Apoptotic (%) [7]: 42%; Population Fragmented Nuclei (%) [7]: 22%; Population Healthy Nuclei (%) [7]: 66%; Population Hoechst High Intensity Objects (%) [7]: 10%; Population Membrane Permeable-Phenotype (%) [7]: 7%; Population Mitochondria Different-Phenotype (%) [7]: 1%; Population Mitotic Cells (%) [7]: 57%; Population Normal (%) [7]: 89%; Population Tubulin-Different-Phenotype (%) [7]: 2%; Total Cell Count [7]: 188; Population Apoptotic (%) [8]: 50%; Population Fragmented Nuclei (%) [8]: 52%; Population Healthy Nuclei (%) [8]: 35%; Population Hoechst High Intensity Objects (%) [8]: 38%; Population Membrane Permeable-Phenotype (%) [8]: 8%; Population Mitochondria Different-Phenotype (%) [8]: 0%; Population Mitotic Cells (%) [8]: 50%; Population Normal (%) [8]: 61%; Population Pyknosed Nuclei (%) [8]: 11%; Population Tubulin-Different-Phenotype (%) [8]: 25%; Total Cell Count [8]: 55
